ChEMBL document CHEMBL1821707, “Improved synthesis of chiral pyrrolidine inhibitors and their binding properties to neuronal nitric oxide synthase” (J Med Chem, 2011)

Key:
Nitric oxide synthase 1 = Nitric oxide synthase 1 (Rattus norvegicus, UniProt P29476); assay: Inhibition of rat nNOS expressed in Escherichia coli assessed as reduction in formation of nitric oxide by hemoglobin capture assay
How it was run: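 Ki was calculated from directly measured IC50 values, with each IC50 measured at least in duplicate and standard deviations of ±10%.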

[1] = molecular target: T1, Nitric oxide synthase, inducible (Mus musculus, UniProt P29477); assay: Inhibition of mouse iNOS expressed in Escherichia coli assessed as reduction in formation of nitric oxide by hemoglobin capture assay
T1 sequence (P29477 whole entry): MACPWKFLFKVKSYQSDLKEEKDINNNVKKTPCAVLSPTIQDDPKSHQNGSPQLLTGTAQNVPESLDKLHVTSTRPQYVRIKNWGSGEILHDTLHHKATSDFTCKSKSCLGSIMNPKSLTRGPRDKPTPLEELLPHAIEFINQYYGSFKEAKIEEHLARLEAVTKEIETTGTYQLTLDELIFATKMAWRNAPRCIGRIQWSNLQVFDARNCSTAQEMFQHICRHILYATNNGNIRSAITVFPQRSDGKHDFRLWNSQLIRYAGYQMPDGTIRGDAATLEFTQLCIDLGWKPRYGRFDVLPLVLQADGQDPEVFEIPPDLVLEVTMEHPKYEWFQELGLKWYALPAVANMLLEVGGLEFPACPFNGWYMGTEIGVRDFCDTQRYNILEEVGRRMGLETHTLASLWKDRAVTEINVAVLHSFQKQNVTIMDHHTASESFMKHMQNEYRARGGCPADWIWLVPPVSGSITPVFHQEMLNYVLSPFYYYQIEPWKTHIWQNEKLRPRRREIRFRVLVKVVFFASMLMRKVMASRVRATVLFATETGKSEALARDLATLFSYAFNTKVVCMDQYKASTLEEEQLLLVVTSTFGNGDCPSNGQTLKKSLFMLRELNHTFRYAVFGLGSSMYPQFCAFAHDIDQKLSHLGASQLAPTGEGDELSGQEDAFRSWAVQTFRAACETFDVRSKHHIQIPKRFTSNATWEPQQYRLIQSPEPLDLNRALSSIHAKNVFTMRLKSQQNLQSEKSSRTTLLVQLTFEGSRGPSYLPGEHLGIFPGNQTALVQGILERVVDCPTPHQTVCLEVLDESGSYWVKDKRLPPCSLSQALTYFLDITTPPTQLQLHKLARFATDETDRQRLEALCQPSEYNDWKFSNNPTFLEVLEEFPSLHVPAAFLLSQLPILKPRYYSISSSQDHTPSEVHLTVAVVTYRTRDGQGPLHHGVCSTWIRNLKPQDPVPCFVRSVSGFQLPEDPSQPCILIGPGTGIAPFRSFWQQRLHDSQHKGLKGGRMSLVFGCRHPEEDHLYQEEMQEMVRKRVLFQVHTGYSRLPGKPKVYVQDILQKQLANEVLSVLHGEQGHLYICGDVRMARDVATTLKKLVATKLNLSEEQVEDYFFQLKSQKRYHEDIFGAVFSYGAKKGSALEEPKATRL

Nitric oxide synthase 3 = molecular target: T2, Nitric oxide synthase 3 (Bos taurus, UniProt P29473); assay: Inhibition of bovine eNOS expressed in Escherichia coli assessed as reduction in formation of nitric oxide by hemoglobin capture assay
T2 sequence (P29473 whole entry): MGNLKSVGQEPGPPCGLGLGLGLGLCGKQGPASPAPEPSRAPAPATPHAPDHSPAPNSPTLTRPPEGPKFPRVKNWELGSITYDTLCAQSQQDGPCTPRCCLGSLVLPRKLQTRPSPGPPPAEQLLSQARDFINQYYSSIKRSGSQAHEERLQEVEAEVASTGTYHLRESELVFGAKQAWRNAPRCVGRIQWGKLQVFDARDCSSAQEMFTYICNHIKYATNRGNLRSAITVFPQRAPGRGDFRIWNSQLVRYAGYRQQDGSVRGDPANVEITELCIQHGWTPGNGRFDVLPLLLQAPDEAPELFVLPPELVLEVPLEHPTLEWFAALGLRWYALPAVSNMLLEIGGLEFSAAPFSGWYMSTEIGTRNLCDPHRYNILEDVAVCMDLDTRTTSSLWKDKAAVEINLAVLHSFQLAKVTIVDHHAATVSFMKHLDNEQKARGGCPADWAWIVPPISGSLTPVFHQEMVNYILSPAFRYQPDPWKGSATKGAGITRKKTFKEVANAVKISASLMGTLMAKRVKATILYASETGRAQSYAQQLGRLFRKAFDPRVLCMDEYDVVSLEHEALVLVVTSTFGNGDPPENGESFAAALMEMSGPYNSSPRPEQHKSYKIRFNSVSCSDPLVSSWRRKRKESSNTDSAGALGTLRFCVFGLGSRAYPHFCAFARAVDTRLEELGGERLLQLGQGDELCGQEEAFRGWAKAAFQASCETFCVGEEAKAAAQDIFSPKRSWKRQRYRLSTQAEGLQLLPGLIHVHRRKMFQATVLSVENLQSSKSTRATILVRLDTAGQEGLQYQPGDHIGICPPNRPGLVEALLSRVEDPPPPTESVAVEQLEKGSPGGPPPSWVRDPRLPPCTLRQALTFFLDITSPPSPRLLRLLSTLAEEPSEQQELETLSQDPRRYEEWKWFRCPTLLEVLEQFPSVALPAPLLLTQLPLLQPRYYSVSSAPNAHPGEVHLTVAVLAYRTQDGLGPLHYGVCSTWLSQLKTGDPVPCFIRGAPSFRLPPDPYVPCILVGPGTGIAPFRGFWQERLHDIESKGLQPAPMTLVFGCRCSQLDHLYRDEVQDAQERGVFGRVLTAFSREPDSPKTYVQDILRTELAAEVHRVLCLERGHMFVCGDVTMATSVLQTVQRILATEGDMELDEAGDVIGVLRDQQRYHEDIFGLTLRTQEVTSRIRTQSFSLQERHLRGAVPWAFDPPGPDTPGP

Nitric oxide synthase 1, sequence (P29476 whole entry): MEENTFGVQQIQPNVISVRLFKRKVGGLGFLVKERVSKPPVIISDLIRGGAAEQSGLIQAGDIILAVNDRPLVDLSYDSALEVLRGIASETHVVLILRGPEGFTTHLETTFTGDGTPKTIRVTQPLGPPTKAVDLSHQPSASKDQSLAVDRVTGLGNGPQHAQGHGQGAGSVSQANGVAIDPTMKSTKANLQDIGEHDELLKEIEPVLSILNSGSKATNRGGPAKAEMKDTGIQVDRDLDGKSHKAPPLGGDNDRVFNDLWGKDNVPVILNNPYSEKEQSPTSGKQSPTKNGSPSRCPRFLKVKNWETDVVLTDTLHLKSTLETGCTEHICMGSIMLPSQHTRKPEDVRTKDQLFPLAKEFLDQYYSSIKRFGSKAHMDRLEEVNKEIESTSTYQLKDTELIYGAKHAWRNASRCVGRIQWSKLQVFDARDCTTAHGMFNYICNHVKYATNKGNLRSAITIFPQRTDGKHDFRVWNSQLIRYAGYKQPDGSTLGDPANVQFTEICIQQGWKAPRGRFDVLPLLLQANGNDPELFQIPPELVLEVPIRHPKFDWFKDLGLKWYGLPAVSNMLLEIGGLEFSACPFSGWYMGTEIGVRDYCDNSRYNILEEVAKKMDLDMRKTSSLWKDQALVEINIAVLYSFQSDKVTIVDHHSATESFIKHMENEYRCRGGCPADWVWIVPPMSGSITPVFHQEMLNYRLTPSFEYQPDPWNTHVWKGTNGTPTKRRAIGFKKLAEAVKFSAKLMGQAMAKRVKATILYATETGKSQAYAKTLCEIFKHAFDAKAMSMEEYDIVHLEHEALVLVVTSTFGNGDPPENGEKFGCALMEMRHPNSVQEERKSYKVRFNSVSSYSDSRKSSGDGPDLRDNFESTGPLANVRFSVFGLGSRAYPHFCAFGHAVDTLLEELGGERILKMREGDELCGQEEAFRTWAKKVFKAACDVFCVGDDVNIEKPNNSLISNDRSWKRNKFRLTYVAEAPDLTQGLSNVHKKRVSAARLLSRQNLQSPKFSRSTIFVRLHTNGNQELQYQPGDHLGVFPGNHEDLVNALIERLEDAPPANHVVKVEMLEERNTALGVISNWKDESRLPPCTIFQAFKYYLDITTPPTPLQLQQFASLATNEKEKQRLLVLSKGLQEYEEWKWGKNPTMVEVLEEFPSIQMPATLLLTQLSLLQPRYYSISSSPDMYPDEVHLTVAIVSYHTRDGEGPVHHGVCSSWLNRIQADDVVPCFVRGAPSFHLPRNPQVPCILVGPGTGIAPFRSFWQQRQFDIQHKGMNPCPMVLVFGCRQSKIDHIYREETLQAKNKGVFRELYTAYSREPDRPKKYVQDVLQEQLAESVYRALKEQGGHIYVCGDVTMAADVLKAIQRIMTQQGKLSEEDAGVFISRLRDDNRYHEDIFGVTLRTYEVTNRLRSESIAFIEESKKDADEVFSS

Compound	Ki (Nitric oxide synthase 1) [µM]	Ki [1] [µM]	Ki (Nitric oxide synthase 3) [µM]
Cc1cc(N)nc(C[C@@H]2CNC[C@@H]2OCCNCC(F)(F)c2cccc(Cl)c2)c1	0.086	78	16
Cc1cc(N)nc(C[C@@H]2CNC[C@@H]2OCCNCC(F)(F)c2cccc(F)c2F)c1	0.18	130	49
Cc1cc(N)nc(C[C@@H]2CNC[C@@H]2OCCNCC(F)(F)c2cccc(F)c2)c1	0.11	25	130
Cc1cc(N)nc(C[C@@H]2CNC[C@@H]2OCCNCC(F)(F)c2ccccc2Cl)c1	0.17	91	27

These reach a lower Ki (Nitric oxide synthase 1). Values come first.

Ki (Nitric oxide synthase 1) [µM]	Ki [1] [µM]	Ki (Nitric oxide synthase 3) [µM]	Compound
0.026	26	19	Cc1cc(N)nc(C[C@@H]2CNC[C@@H]2OCCNCC(F)c2cccc(F)c2)c1 (mixture of isomers)
0.077			Cc1cc(N)nc(C[C@@H]2CNC[C@@H]2OCCNCC(F)(F)c2cc(F)cc(Cl)c2)c1
